Square brackets hold non-standard residues; d marks the D form. Peptide text beside a SMILES is read from it. Phe(4-NH2) = Nc1ccc(C[C@H](N)C(=O)O)cc1; Phe(4-F) = N[C@@H](Cc1ccc(F)cc1)C(=O)O

The record followed here is ChEMBL document CHEMBL1127359, “Synthetic laminin-like peptides and pseudopeptides as potential antimetastatic agents” (1994).

Holding throughout (assay type): functional, cell-based
Assay [1] deals with B16-F10. Briefly: Antimetastatic activity against HT1080 and B16F10 cells in cell attachment assay; high attachment activity with about 70% of cells attached.
The subject of assay [2] is B16-F10. As to the kind of experiment: Antimetastatic activity against HT1080 and B16F10 cells in cell attachment assay; Moderate attachment activity. The method, boiled down:
(§1)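 Peptide dissolved in water with a drop of acetic acid and dried overnight onto culture wells (amount given is quantity dried on plastic). Wells blocked with EMEM/3% BSA 30 min at 37 °C, then EMEM/0.02% BSA. HT-1080 or B16F10 cells (4 × 10⁴) added, 1 h at 37 °C, 5% CO₂. PBS wash; attached cells fixed, stained and counted (eight fields/well) or trypsinized and Coulter-counted; duplicate wells, mean ± SD.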

The subject of assay [3] is B16-F10. As to the kind of experiment: Antimetastatic activity against HT1080 and B16F10 cells in cell attachment assay; Low attachment activity.
The test system of assay [4] is B16-F10. As to the kind of experiment: Antimetastatic activity against HT1080 and B16F10 cells in cell attachment assay; Moderat attachment activity. The method in brief:
as §1

Assay [5] concerns B16-F10. As to the kind of experiment: Antimetastatic activity against HT1080 and B16F10 cells in cell attachment assay; high, but not maximal, attachment activity. The method in brief:
as §1

Assay [6] has as its system B16-F10. Briefly: Antimetastatic activity against HT1080 and B16F10 cells in cell attachment assay; low attachment activity.
The test system of assay [7] is B16-F10. As to the kind of experiment: Antimetastatic activity against HT1080 and B16F10 cells in cell attachment assay; moderate attachment activity. The method, boiled down:
as §1

For H-CYIGSRYIGSRYIGSR-NH2, the Activity entry with B16-F10 [1] is reported as “high attachment activity with about 70% of cells attached”. In the case of `CC[C@H](C)[C@H](NC(=O)[C@H](N)Cc1ccc(O)cc1)C(=O)NCC(=O)N[C@@H](CO)C(=O)N[C@@H](CCCN=C(N)N)C(=O)O` [LAMININ], the Activity entry in the assay with B16-F10 [1] was “high attachment activity with about 70% of cells attached”.

Turning to `CC[C@H](C)[C@H](NC(=O)[C@@H](N)Cc1ccc(F)cc1)C(=O)NCC(=O)N[C@@H](CO)C(=O)N[C@@H](CCCN=C(N)N)C(N)=O` (H-[Phe(4-F)]IGSR-NH2), in the assay on B16-F10 [2], the Activity entry is given as “Moderate attachment activity”.

Take H-FIGSR-NH2: the Activity entry with B16-F10 [3] is “Low attachment activity”.

On to `CC[C@H](C)[C@H](NC[C@@H](N)Cc1ccc(O)cc1)C(=O)NCC(=O)N[C@@H](CO)C(=O)N[C@@H](CCCN=C(N)N)C(N)=O`, for which the Activity entry in the assay on B16-F10 [4] is “Moderat attachment activity”. As to `CC[C@H](C)[C@H](NC(=O)[C@@H](N)Cc1ccc(N)cc1)C(=O)NCC(=O)N[C@@H](CO)C(=O)N[C@@H](CCCN=C(N)N)C(N)=O` (H-[Phe(4-NH2)]IGSR-NH2), in the assay on B16-F10 [5], the Activity result is reported as “high, but not maximal, attachment activity”. With `CC[C@H](C)[C@@H](CNCC(=O)N[C@@H](CO)C(=O)N[C@@H](CCCN=C(N)N)C(N)=O)NC(=O)[C@@H](N)Cc1ccc(O)cc1`, in the assay with B16-F10 [6], the Activity result was “low attachment activity”. Consider `CC[C@H](C)[C@H](NC(=O)[C@H](N)Cc1ccc(O)cc1)C(=O)NCC(=O)N[C@@H](CO)C(=O)N[C@@H](CCCN=C(N)N)C(N)=O`, for which the Activity entry with B16-F10 [3] is listed as “Low attachment activity”. As for `CC[C@H](C)[C@@H](C(=O)NCC(=O)N[C@@H](CO)C(=O)N[C@@H](CCCN=C(N)N)C(N)=O)N(C=O)C[C@@H](N)Cc1ccc(O)cc1`, the Activity result with B16-F10 [7] is listed as “moderate attachment activity”. For the molecule `CC[C@H](C)[C@H](NC(=O)[C@@H](N)Cc1ccc(O)cc1)C(=O)NCC(=O)N[C@@H](CO)CN[C@@H](CCCN=C(N)N)C(N)=O`, the Activity entry in the assay with B16-F10 [3] is recorded as “Low attachment activity”. For `CC[C@H](C)[C@H](NC(=O)[C@@H](N)Cc1ccc(O)cc1)C(=O)NCC(=O)N[C@@H](CO)C(=O)N[C@@H](CCCN=C(N)N)C(N)=O`, the Activity result in the assay with B16-F10 [3] was “Low attachment activity”.

For the molecule `CC[C@H](C)[C@H](NC(=O)[C@@H](N)Cc1ccc(O)cc1)C(=O)NCCN[C@@H](CO)C(=O)N[C@@H](CCCN=C(N)N)C(N)=O`, the Activity entry with B16-F10 [6] is given as “low attachment activity”.
